Experimental data published in the array DNA melting data of Ke et al. (doi:10.1101/2024.01.08.574731).

Assays:
[1] = melting temperature; fluorescence melt of hairpins on a sequencing array, two-state fit, raised by 9.35 °C to match UV melts; settings: sodium 0.088 M
Method in brief: (§1)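 Folding enthalpy and melting temperature were estimated with bootstrapped two-state fits and combined across four replicates by inverse-variance weighting, with fitted temperatures raised by 9.35 °C to match UV melts. The data were Cy3 fluorescence of library hairpins, with annealed Cy3 and quencher oligos, on a sequenced MiSeq flow cell in 50 mM Na-HEPES pH 8.0, 25 mM NaCl, imaged in 2.5 °C steps up to 60 °C and normalised to pre-quench Cy3 and control constructs.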

[2] = folding enthalpy; higher = less favourable; fluorescence melt of hairpins on a sequencing array, two-state fit; settings: sodium 0.088 M
Method in brief: as §1

Sequence | Tm [1] | folding enthalpy [2]
GCCACCGGAAACGGCGAC (.(.(((....))).).) | 34.7 °C | -59.5 kJ/mol
GTTGTCGAAAGACCAAAC ((((((....)))..))) | 26 °C | -44.3 kJ/mol
GATCCGGACCGGATC ((((((...)))))) | 57.3 °C | -145 kJ/mol
GCGATTGAAAAATCGC ((((((....)))))) | 64.8 °C | -170 kJ/mol
GCTGACGAAAGTCTAAGC ((((((....)))..))) | 47.1 °C | -80.1 kJ/mol
GATTATGGAAACATGATC (((.(((....))).))) | 35.5 °C | -137 kJ/mol
GATTGCGGAAACGCAACC (.(((((....))))).) | 45.5 °C | -51.1 kJ/mol
GATCGTCTATACGATC ((((((....)))))) | 54.8 °C | -163 kJ/mol
CGAAGCGGAAACGCATCG (((.(((....))).))) | 51.5 °C | -115 kJ/mol
GAGAACGAAAGTTGCTC ((((((....))).))) | 33.6 °C | -65.6 kJ/mol
GTGATGGGAAACCATTGC (..((((....))))..) | 33.7 °C | -98.8 kJ/mol
GCGGAGCGAAAGCGCGGC ((.(.((....)).).)) | 58.6 °C | -64 kJ/mol
GAGACCGAAAGGTCACTC ((((((....)))..))) | 55.1 °C | -57.7 kJ/mol
GACACCGAAAGGTCCGTC ((((((....)))..))) | 31.4 °C | -70.5 kJ/mol
GCTCCGCGAAAGCGTAGC (((.(((....))).))) | 51.8 °C | -137 kJ/mol
GTGTCCGAAAGGAACAC ((((((....))).))) | 52.8 °C | -126 kJ/mol
GATTCCGAAAGGAAATC ((((((....))).))) | 41.5 °C | -89.5 kJ/mol
GGCATCGAAAGATAAGCC ((((((....)))..))) | 44.7 °C | -117 kJ/mol
GATCGCGAGCGCGATC ((((((....)))))) | 67.2 °C | -148 kJ/mol
GGATCAGGAAACTGATCC (((((((....))))))) | 64.5 °C | -185 kJ/mol
GCGGATGGAAACGTCCGC (((((.(....).))))) | 62.6 °C | -192 kJ/mol
GCAAGGCGAAAGCTCTGC (((..((....))..))) | 43.7 °C | -90 kJ/mol
GCGCTAGGAAACTGGTGC ((.(.((....)).).)) | 44.3 °C | -121 kJ/mol
GATCACCAGAGTGATC ((((((....)))))) | 57.2 °C | -167 kJ/mol

Sequence | Tm [1] | folding enthalpy [2]
GATCTATTACTAGATC ((((((....)))))) | 39.2 °C | -135 kJ/mol
GATCATGATGATGATC ((((((....)))))) | 47.5 °C | -135 kJ/mol
GGATCCGAAAGGAGCTCC ((((((....)))..))) | 44.2 °C | -56 kJ/mol
GCGAGCATCGC ((((...)))) | 62.1 °C | -91.1 kJ/mol
GATCTAGGTTAGATC ((((((...)))))) | 39.2 °C | -119 kJ/mol
CGCACGGAAACGTACGCG ((((((....)))..))) | 46.1 °C | -92.3 kJ/mol
GATCCAGGTGTGGATC ((((((....)))))) | 52 °C | -187 kJ/mol
CGCGGACCAATCCGCG ((((((....)))))) | 62.2 °C | -164 kJ/mol
GATCAGAAATGATC (((((....))))) | 41.1 °C | -94.3 kJ/mol
GCGCTGGCGAAAGCCCGC (((..(((....)))))) | 55.5 °C | -71.1 kJ/mol
GGCTCCCCGAAAGGGGCC (((..(((....)))))) | 50.9 °C | -50.1 kJ/mol
GCCCCCCGAAAGGGTGGC (((.(((....))).))) | 64.2 °C | -138 kJ/mol
GATCTGTGCCCAGATC ((((((....)))))) | 49 °C | -128 kJ/mol
GATCCGAGACGGATC ((((((...)))))) | 55.8 °C | -167 kJ/mol
GAAGAGGGAAACCTCCTC ((.((((....)))).)) | 26.4 °C | -62.4 kJ/mol
GATCGACTTTTCGATC ((((((....)))))) | 51.6 °C | -147 kJ/mol
CGATAGAAATATCG (((((....))))) | 39.1 °C | -82.8 kJ/mol
GATCCATTATGGATC ((((((...)))))) | 52.7 °C | -150 kJ/mol
GCAAGCGAAAGCTTGTGC ((((((....)))..))) | 66.7 °C | -70.9 kJ/mol
GACGTACGAAAGTAGGTC (((.(((....))).))) | 52.6 °C | -161 kJ/mol
GATCTGCCTACAGATC ((((((....)))))) | 50.8 °C | -175 kJ/mol
GAGCACGAAAGTGCCTC ((((((....))).))) | 51.2 °C | -43.7 kJ/mol
GATCCTATTTAGGATC ((((((....)))))) | 54.4 °C | -170 kJ/mol
GTCTCTGGAAACGGAGAC (((((.(....).))))) | 50.8 °C | -145 kJ/mol

Sequence | Tm [1] | folding enthalpy [2]
GGGAAGGGAAACCTTCTC (.(((((....))))).) | 46.6 °C | -99.7 kJ/mol
GTGCGAGGAAACCCGCAC (((((.(....).))))) | 58.1 °C | -145 kJ/mol
GCTATCTCGAAAGAGAGC (((..(((....)))))) | 37.2 °C | -69.9 kJ/mol
GGAATTCGAAAGAACTCC (((.(((....))).))) | 36.4 °C | -117 kJ/mol
GATCTCCGTGGAGATC ((((((....)))))) | 59.2 °C | -200 kJ/mol
GGTTCGGGAAACTGGACC (((.(.(....).).))) | 41.2 °C | -122 kJ/mol
GCCTCGCGAAAGCTGGGC (((..((....))..))) | 55.4 °C | -92.8 kJ/mol
GAAGCGCGAAAGCGTTC (((.(((....)))))) | 41.2 °C | -44.2 kJ/mol
GGTAGCGAAAGCTTCACC ((((((....)))..))) | 34.4 °C | -57.7 kJ/mol
GGCCCGGCGAAAGCCGCC (((..(((....)))))) | 37 °C | -32.1 kJ/mol
GGGACGGCGAAAGCCCCC (((..(((....)))))) | 42.3 °C | -61.7 kJ/mol
GTGGTCCGAAAGGAGCAC (((.(((....))).))) | 67.6 °C | -145 kJ/mol
GACAACGAAAGTTCGTC ((((((....))).))) | 42.6 °C | -87.9 kJ/mol
GCCCAGCGAAAGCAGTGC ((.(.((....)).).)) | 34.7 °C | -55.8 kJ/mol
GGTTGCGGAAACGTAACC ((((.((....)).)))) | 54 °C | -200 kJ/mol
GATCGTGTCACGATC ((((((...)))))) | 59.3 °C | -160 kJ/mol
GCCATATCGAAAGATGGC (((..(((....)))))) | 48.2 °C | -145 kJ/mol
GCCGCTCGAAAGAGGGC (((.(((....)))))) | 55.2 °C | -95.6 kJ/mol
GTTGCACGAAAGTGTAAC (((.(((....))).))) | 55.5 °C | -124 kJ/mol
GCCCTGCGAAAGCTCGGC (((..((....))..))) | 46.9 °C | -80.7 kJ/mol
ATATGGAAACATAT (((((....))))) | 27.6 °C | -47.6 kJ/mol
GATCTCGGAAACGAGACC (.(((((....))))).) | 40.7 °C | -69.2 kJ/mol
GAAACAGGAAACTGCTTC (((.(((....))).))) | 31.6 °C | -91.5 kJ/mol
GATACTGGAAACAGCATC (((.(((....))).))) | 34.2 °C | -115 kJ/mol

Sequence | Tm [1] | folding enthalpy [2]
GAAGACCGAAAGGTTTTC (((.(((....))).))) | 47.9 °C | -114 kJ/mol
GCGAGCGGAAACGCCCAC (.(.(((....))).).) | 34.2 °C | -36.3 kJ/mol
GTGTTGGCGAAAGCCCAC (((..(((....)))))) | 47 °C | -65.1 kJ/mol
GATCACCGCCGTGATC ((((((....)))))) | 54.4 °C | -203 kJ/mol
GTGAGCCGAAAGGCCAC (((.(((....)))))) | 64.7 °C | -78.3 kJ/mol
GTTCGCGGAAACGCAAAC (((.(((....))).))) | 43.7 °C | -87.1 kJ/mol
GTCGCCGAAAGGCTCGAC ((((((....)))..))) | 39.1 °C | -55.1 kJ/mol
GCTCTGCGAAAGCTGGGC ((.(.((....)).).)) | 54.3 °C | -89.7 kJ/mol
GCGCGCCGAAAGGCCCGC (((.(((....))).))) | 68.5 °C | -135 kJ/mol
GATCATGCAATGATC ((((((...)))))) | 59.2 °C | -192 kJ/mol
GTTCATGGAAACATGAAC (((((((....))))))) | 58.2 °C | -209 kJ/mol
GCCTATGGAAACATAAGC ((.((((....)))).)) | 27.6 °C | -65.3 kJ/mol
GATTCGGGAAACTGAATC (((((.(....).))))) | 45 °C | -171 kJ/mol
GATTCCGAAAGGAATC ((((((....)))))) | 64.9 °C | -149 kJ/mol
GTCGGGGCGAAAGCCGAC (((..(((....)))))) | 56.9 °C | -71.8 kJ/mol
GAAGGGGAAACCCTTC ((((((....)))))) | 53.8 °C | -120 kJ/mol
GCGGCAGACCGC ((((....)))) | 56.2 °C | -96.9 kJ/mol
GATCTTCGTCAAGATC ((((((....)))))) | 40.7 °C | -140 kJ/mol
GCCCCAGGAAACTGAGGC (((.(((....))).))) | 47.5 °C | -140 kJ/mol
GACAAAGGAAACTTCGTC (((.(((....))).))) | 26.7 °C | -71 kJ/mol
CGGATCGGAAACGACCCG (((.(((....))).))) | 50 °C | -160 kJ/mol
